Test results published in ChEMBL document CHEMBL4382253, “Isolation and Characterization of Anaephenes A-C, Alkylphenols from a Filamentous Cyanobacterium ( Hormoscilla sp., Oscillatoriales)” (J Nat Prod, 2018).
In brackets after ≈: the same amount, converted by molar mass.

Columns and labels:
[1] = system: Mycobacterium tuberculosis; assay: Antibacterial activity against Mycobacterium tuberculosis H37Ra ATCC 25177 measured after 1 week; assay type: functional; settings: H37Ra ATCC 25177, 168 h
Method in brief: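 M. tuberculosis H37Ra grown two weeks in Middlebrook 7H9, diluted to OD600 0.01; broth microdilution in 96-well plates, compounds given at 2-fold final concentration in first column then serially diluted 2-fold; DMSO or H2O negative control, streptomycin positive control; triplicates; incubated one week at 37 °C.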

Pseudomonas aeruginosa = assay: Antibacterial activity against Pseudomonas aeruginosa PAO1 ATCC BAA-47 measured after overnight incubation; assay type: functional
Method in brief: (§1)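 Strain precultured overnight in LB broth at 37 °C, then diluted 10^6-fold in fresh medium. 2-fold serial broth microdilution in 96-well plates from 100 μM top concentration, DMSO or water negative control. Triplicate wells. MIC taken as the lowest concentration showing no turbidity.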

Saccharomyces cerevisiae = assay: Antifungal activity against Saccharomyces cerevisiae BY4741 measured after overnight incubation by spectrometric method; assay type: functional
Method in brief: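 Yeast grown overnight in YPD at 30 °C. Cell density set by A660, final 10 × 10^5 cells/mL. 2-fold serial dilution in YPD from 100 μM, DMSO negative control, nystatin positive control starting at 25 μM. Triplicates, overnight incubation.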

Staphylococcus aureus = assay: Antibacterial activity against Staphylococcus aureus ATCC 25923 Seattle 1945 measured after overnight incubation; assay type: functional; method in brief: as §1
HCT-116 = assay: Cytotoxicity against human HCT116 cells after 48 hrs by MTT assay; assay type: functional, cell-based; settings: HCT-116, 48 h
Method in brief: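 Cells kept in DMEM with 10% FBS and 1% antibiotic-antimycotic at 37 °C, 5% CO2. Seeded at 10,000 cells/well, treated after 24 h with a range of concentrations or DMSO. Viability read by MTT after 48 h.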

Bacillus cereus = assay: Antibacterial activity against Bacillus cereus ATCC 10987 NRS 248 measured after overnight incubation; assay type: functional
Method in brief: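 B. cereus grown overnight in LB broth at 30 °C, diluted 10^6-fold in fresh medium. 2-fold serial broth microdilution in 96-well plates starting at 100 μM, DMSO or water as negative control. Triplicates. MIC is the lowest concentration with no visible turbidity.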

| Molecule | MIC [1] | MIC (Pseudomonas aeruginosa) | MIC (Saccharomyces cerevisiae) | MIC (Staphylococcus aureus) | IC50 (HCT-116) | MIC (Bacillus cereus) |
| --- | --- | --- | --- | --- | --- | --- |
| CN[C@@H]1[C@H](O[C@H]2[C@H](O[C@H]3[C@H](O)[C@@H](O)[C@H](N=C(N)N)[C@@H](O)[C@@H]3N=C(N)N)O[C@@H](C)[C@]2(O)C=O)O[C@@H](CO)[C@H](O)[C@H]1O [STREPTOMYCIN] | 3.1 mg/L (≈ 5.33 µM) | 6.2 mg/L (≈ 10.7 µM) |  |  |  |  |
| NYSTATIN |  |  | 23 mg/L |  |  |  |
| C#CCCC/C=C/CCCCc1cccc(O)c1 | > 24 mg/L | > 24 mg/L | > 24 mg/L | 6.1 mg/L (≈ 25.2 µM) | 71 µM | 6.1 mg/L (≈ 25.2 µM) |
| CCC/C=C/CCCCc1cccc(O)c1 | > 22 mg/L | > 22 mg/L | > 22 mg/L | 22 mg/L (≈ 101 µM) | 26 µM | 11 mg/L (≈ 50.4 µM) |
| O=C(N[C@H](CO)[C@H](O)c1ccc([N+](=O)[O-])cc1)C(Cl)Cl [CHLORAMPHENICOL] |  |  |  | 4 mg/L (≈ 12.4 µM) |  |  |
| CCC/C=C/C=C/CCc1cccc(O)c1 | > 22 mg/L | > 22 mg/L | > 22 mg/L | 22 mg/L (≈ 102 µM) | > 100 µM | 22 mg/L (≈ 102 µM) |
| O=C(O)c1cn(C2CC2)c2cc(N3CCNCC3)c(F)cc2c1=O [CIPROFLOXACIN] |  |  |  |  |  | 0.03 mg/L (≈ 0.0905 µM) |
